Results gathered from unrelated publications.
Each line is one published result; the experiments were not run side by side.
BAZ1A: Bromodomain adjacent to zinc finger domain protein 1A (BAZ1A, Homo sapiens, UniProt Q9NRL2)
MTNR1B: Melatonin receptor type 1B (MTNR1B, Homo sapiens, UniProt P49286)
RIOK3: Serine/threonine-protein kinase RIO3 (RIOK3, Homo sapiens, UniProt O14730)
CDK7 with cyclin H: Cyclin-dependent kinase 7, with cyclin H (CDK7, Homo sapiens, UniProt P50613)

| SMILES | target | assay | test system | setting | quantity | value |
| --- | --- | --- | --- | --- | --- | --- |
| Cc1cc2c(cc1N1C(=O)c3cccc4c(Cl)ccc(c34)C1=O)n(C)c(=O)n2C | BAZ1A | thermal stability, DSF |  | 10 µM | ΔTm | -1 °C |
| CCC(=O)NC1Cc2ccccc2C(c2ccccc2)C1 (centres unmarked) | MTNR1B | GTPγS binding, agonist, radiometric |  | cell membranes | Emax | 34% |
| Cc1ccc(S(=O)(=O)NCC(=O)N2CCC[C@H]2C(=O)N[C@@H](CCCN=C(N)N)C(=O)Nc2ccc([N+](=O)[O-])cc2)cc1 | Prothrombin (F2, Homo sapiens, UniProt P00734) | enzyme activity, substrate, absorbance |  |  | Km | 26.3 µM |
| CN(C)C1CCN(CC#Cc2nn(C3CCCC3)c3nc(NCc4ccccc4)ncc23)C1 (centres unmarked) | Death-associated protein kinase 1 (DAPK1, Homo sapiens, UniProt P53355) | enzyme activity, inhibitor, FRET |  | 10 µM | inhibition | 7% |
| Nc1ncnc2occ(-c3ccc(NC(=O)Nc4cc(C(F)(F)F)ccc4F)cc3)c12 | RIOK3 | cell-free assay, inhibitor |  | 20 µM | remaining signal | 89% |
| C[C@]12CC[C@@H]3c4ccc(O)cc4CC[C@H]3[C@@H]1CC[C@@H]2O | CDK7 with cyclin H | enzyme activity, inhibitor, ADP detection |  | 10 µM | inhibition | 38.3% |
| COc1cc2c(CCNC(C)=O)c[nH]c2cc1I | MTNR1B | β-arrestin recruitment, agonist | MT2 | 90 min | Emax | 101% |
| COc1ccc2cc3[n+](cc2c1OC)CCc1cc2c(cc1-3)OCO2 | CDK7 with cyclin H | enzyme activity, inhibitor, ADP detection |  | 10 µM | inhibition | 22.3% |
| Cc1ccc(C(=O)Nc2ccc(CN3CCN(C)CC3)c(C(F)(F)F)c2)cc1C#Cc1cnc2cccnn12 | RIOK3 | enzyme activity, inhibitor |  | 23.5 nM | remaining activity | 93% |
| CC/C(=C(/CC)c1ccc(O)cc1)c1ccc(O)cc1 | CDK7 with cyclin H | enzyme activity, inhibitor, ADP detection |  | 10 µM | inhibition | 14.7% |
| CCc1ccc2scc(CCNC(C)=O)c2c1 | MTNR1B | β-arrestin recruitment, agonist | MT2 | 90 min | Emax | 75% |
| O=c1cc(CO)occ1O | CDK7 with cyclin H | enzyme activity, inhibitor, ADP detection |  | 10 µM | inhibition | 21.3% |
| COc1ccc2ncn(CCNC(C)=O)c2c1 | MTNR1B | GTPγS binding, agonist, radiometric |  | cell membranes | Emax | 89% |
| Cc1cnc(Nc2ccc(OCCN3CCCC3)cc2)nc1Nc1cccc(S(=O)(=O)NC(C)(C)C)c1 | BAZ1A | thermal stability, DSF |  | 10 µM | ΔTm | 0.23 °C |
